# From ChEMBL document CHEMBL1240422, “Design, synthesis and biological evaluation of 3,5-diaryl-isoxazoline/isoxazole-pyrrolobenzodiazepine conjugates as potential anticancer agents” (2010)
# Calls of active or inactive are those of the source. The rule behind the calls is not given here.
# Experiments:
# A-375 [1] = assay: Cell cycle arrest in human A375 cells assessed as accumulation at S phase at 4 uM after 24 hrs using propidium iodide staining by FACS; format: functional
# In short: (§1)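 Treated A375 cells (24 h) were harvested with trypsin-EDTA and fixed in ice-cold 70% ethanol (4 °C, 30 min). After a PBS wash, they were incubated with 1 mg/mL RNase A (37 °C, 30 min) and stained with propidium iodide solution containing trisodium citrate and Triton X-100. DNA content was measured by flow cytometry on 20,000 events. Controls were DMSO-treated.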
# A-375 [2] = assay: Cell cycle arrest in human A375 cells assessed as accumulation at G2/M phase at 4 uM after 24 hrs using propidium iodide staining by FACS; format: functional; in short: as §1
# A-375 [3] = assay: Cell cycle arrest in human A375 cells assessed as accumulation at G0/G1 phase at 4 uM after 24 hrs using propidium iodide staining by FACS; format: functional; in short: as §1
# A-375 [4] = assay: Cytotoxicity against human A375 cells at 4 uM after 24 hrs […]; format: functional, cell-based
# CAKI-1 = assay: Anticancer activity against human Caki1 cells after 48 hrs by SRB assay; format: functional; conditions: CAKI-1, 48 h
# HT-29 = assay: Anticancer activity against human HT-29 cells after 48 hrs by SRB assay; format: functional; conditions: HT-29, 48 h
# KM12 = assay: Anticancer activity against human KM12 cells after 48 hrs by SRB assay; format: functional; conditions: KM12, 48 h
# MDA-MB-435 = assay: Anticancer activity against human MDA-MB-435 cells after 48 hrs by SRB assay; format: functional; conditions: MDA-MB-435, 48 h
# PC-3 = assay: Anticancer activity against human PC3 cells after 48 hrs by SRB assay; format: functional; conditions: PC-3, 48 h
# In short: (§2)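 Grown in RPMI 1640 with 10% FBS and 2 mM L-glutamine at 37 °C, 5% CO2. Seeded at densities set by doubling time, then preincubated 24 h. Continuous 48 h drug exposure at four concentrations (0.1, 1, 10, 100), triplicate wells. Fixed with cold TCA (final 10%) at 4 °C, 60 min. Stained with 0.4% SRB in 1% acetic acid, eluted with 10 mM Tris base, read at 540/690 nm. Percent growth versus control wells.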
# K562 = assay: Anticancer activity against human K562 cells after 48 hrs by SRB assay; format: functional; conditions: K562, 48 h
# RPMI-8226 = assay: Anticancer activity against human RPMI8226 cells after 48 hrs by SRB assay; format: functional; conditions: RPMI-8226, 48 h
# NCI-H522 = assay: Anticancer activity against human NCI-H522 cells after 48 hrs by SRB assay; format: functional; conditions: NCI-H522, 48 h
# T47D = assay: Anticancer activity against human T47D cells after 48 hrs by SRB assay; format: functional
# HL-60(TB) = assay: Anticancer activity against human HL-60(TB) cells after 48 hrs by SRB assay; format: functional; conditions: HL-60, 48 h
# NCI-H460 = assay: Anticancer activity against human NCI-H460 cells after 48 hrs by SRB assay; format: functional; conditions: NCI-H460, 48 h
# NCI-H23 = assay: Anticancer activity against human NCI-H23 cells after 48 hrs by SRB assay; format: functional; conditions: NCI-H23, 48 h
# UACC-257 = assay: Anticancer activity against human UACC257 cells after 48 hrs by SRB assay; format: functional; conditions: UACC-257, 48 h
# SK-MEL-5 = assay: Anticancer activity against human SK-MEL-5 cells after 48 hrs by SRB assay; format: functional; conditions: SK-MEL-5, 48 h
# MOLT-4 = assay: Anticancer activity against human MOLT4 cells after 48 hrs by SRB assay; format: functional; conditions: MOLT-4, 48 h
# SR = assay: Anticancer activity against human SR cells after 48 hrs by SRB assay; format: functional
# SF-539 = assay: Anticancer activity against human SF539 cells after 48 hrs by SRB assay; format: functional; conditions: SF-539, 48 h
# MCF7 = assay: Anticancer activity against human MCF7 cells after 48 hrs by SRB assay; format: functional; conditions: MCF7, 48 h; in short: as §2
# SK-OV-3 = assay: Anticancer activity against human SKOV3 cells after 48 hrs by SRB assay; format: functional; conditions: SK-OV-3, 48 h
# HOP-92 = assay: Anticancer activity against human HOP92 cells after 48 hrs by SRB assay; format: functional; conditions: HOP-92, 48 h
# U-251 = assay: Anticancer activity against human U251 cells after 48 hrs by SRB assay; format: functional; conditions: U-251, 48 h
# SF-268 = assay: Anticancer activity against human SF268 cells after 48 hrs by SRB assay; format: functional; conditions: SF-268, 48 h
# OVCAR-4 = assay: Anticancer activity against human OVCAR4 cells after 48 hrs by SRB assay; format: functional; conditions: OVCAR-4, 48 h
# RXF 393 = assay: Anticancer activity against human […] cells after 48 hrs by SRB assay; format: functional; conditions: RXF 393, 48 h
# IGROV-1 = assay: Anticancer activity against human IGROV1 cells after 48 hrs by SRB assay; format: functional; conditions: IGROV-1, 48 h
# SK-MEL-28 = assay: Anticancer activity against human SK-MEL-28 cells after 48 hrs by SRB assay; format: functional; conditions: SK-MEL-28, 48 h
# M14 = assay: Anticancer activity against human M14 cells after 48 hrs by SRB assay; format: functional; conditions: M14, 48 h
# SNB-19 = assay: Anticancer activity against human SNB19 cells after 48 hrs by SRB assay; format: functional; conditions: SNB-19, 48 h
# CCRF-CEM = assay: Anticancer activity against human CCRF-CEM cells after 48 hrs by SRB assay; format: functional
# NCI-H322M = assay: Anticancer activity against human NCI-H322M cells after 48 hrs by SRB assay; format: functional
# SK-MEL-2 = assay: Anticancer activity against human SK-MEL-2 cells after 48 hrs by SRB assay; format: functional; conditions: SK-MEL-2, 48 h
# 786-0 = assay: Anticancer activity against human 786-0 cells after 48 hrs by SRB assay; format: functional; conditions: 786-0, 48 h
# OVCAR-3 = assay: Anticancer activity against human OVCAR-3 cells after 48 hrs by SRB assay; format: functional; conditions: OVCAR-3, 48 h
# [5] = Anticancer activity against human Hs 578T cells after 48 hrs by SRB assay; format: functional
# A549 = assay: Anticancer activity against human A549 cells after 48 hrs by SRB assay; format: functional; conditions: A549, 48 h; in short: as §2
# HCT-116 = assay: Anticancer activity against human HCT116 cells after 48 hrs by SRB assay; format: functional; conditions: HCT-116, 48 h
# MDA-MB-468 = assay: Anticancer activity against human MDA-MB-468 cells after 48 hrs by SRB assay; format: functional; conditions: MDA-MB-468, 48 h
# MDA-MB-231 = assay: Anticancer activity against human MDA-MB-231 cells after 48 hrs by SRB assay; format: functional; conditions: MDA-MB-231, 48 h
# SN12C = assay: Anticancer activity against human SN12C cells after 48 hrs by SRB assay; format: functional
# EKVX = assay: Anticancer activity against human EKVX cells after 48 hrs by SRB assay; format: functional
# UO-31 = assay: Anticancer activity against human UO31 cells after 48 hrs by SRB assay; format: functional; conditions: UO-31, 48 h
# SW-620 = assay: Anticancer activity against human SW620 cells after 48 hrs by SRB assay; format: functional; conditions: SW-620, 48 h
# DU-145 = assay: Anticancer activity against human DU145 cells after 48 hrs by SRB assay; format: functional; conditions: DU-145, 48 h
# BT-549 = assay: Anticancer activity against human BT549 cells after 48 hrs by SRB assay; format: functional; conditions: BT-549, 48 h
# LOX IMVI = assay: Anticancer activity against human LOXIMVI cells after 48 hrs by SRB assay; format: functional
# A498 = assay: Anticancer activity against human A498 cells after 48 hrs by SRB assay; format: functional; conditions: A498, 48 h
# OVCAR-8 = assay: Anticancer activity against human OVCAR8 cells after 48 hrs by SRB assay; format: functional; conditions: OVCAR-8, 48 h
# NCI-H226 = assay: Anticancer activity against human NCI-H226 cells after 48 hrs by SRB assay; format: functional; conditions: NCI-H226, 48 h
# Malme-3M = assay: Anticancer activity against human MALME-3M cells after 48 hrs by SRB assay; format: functional
# ACHN = assay: Anticancer activity against human ACHN cells after 48 hrs by SRB assay; format: functional
# HCC 2998 = assay: Anticancer activity against human HCC2998 cells after 48 hrs by SRB assay; format: functional; conditions: HCC 2998, 48 h
# HCT-15 = assay: Anticancer activity against human HCT15 cells after 48 hrs by SRB assay; format: functional; conditions: HCT-15, 48 h
# OVCAR-5 = assay: Anticancer activity against human OVCAR5 cells after 48 hrs by SRB assay; format: functional; conditions: OVCAR-5, 48 h
# UACC-62 = assay: Anticancer activity against human UACC62 cells after 48 hrs by SRB assay; format: functional; conditions: UACC-62, 48 h
# HOP-62 = assay: Anticancer activity against human HOP62 cells after 48 hrs by SRB assay; format: functional; conditions: HOP-62, 48 h; in short: as §2
# SNB-75 = assay: Anticancer activity against human SNB75 cells after 48 hrs by SRB assay; format: functional; conditions: SNB-75, 48 h
# COLO 205 = assay: Anticancer activity against human COLO205 cells after 48 hrs by SRB assay; format: functional; conditions: COLO 205, 48 h; in short: as §2
# TK-10 = assay: Anticancer activity against human TK10 cells after 48 hrs by SRB assay; format: functional; conditions: TK-10, 48 h
smiles,measurement,setting,value
COc1ccc(/C=C\c2cc(OC)c(OC)c(OC)c2)cc1O [COMBRETASTATIN A4],Activity,A-375 [1],38.1%
same,Activity,A-375 [2],12.81%
same,Activity,A-375 [3],49.08%
same,Activity,A-375 [4],Active
COc1ccc(C2CC(c3cc(OC)c(OC)c(OC)c3)=NO2)cc1OCCCCOc1cc2c(cc1OC)C(=O)N1CCC[C@H]1C=N2 (some centres not stated),GI50,CAKI-1,3090 nM
same,GI50,HT-29,2750 nM
same,GI50,KM12,1740 nM
same,GI50,MDA-MB-435,3540 nM
same,GI50,PC-3,320 nM
same,GI50,K562,1260 nM
same,GI50,RPMI-8226,1430 nM
same,GI50,NCI-H522,610 nM
same,GI50,T47D,1310 nM
same,GI50,HL-60(TB),1900 nM
same,GI50,NCI-H460,1850 nM
same,GI50,NCI-H23,1830 nM
same,GI50,UACC-257,2330 nM
same,GI50,SK-MEL-5,1470 nM
same,GI50,MOLT-4,1850 nM
same,GI50,SR,1120 nM
same,GI50,SF-539,1800 nM
same,GI50,MCF7,1750 nM
same,GI50,SK-OV-3,3370 nM
same,GI50,HOP-92,2470 nM
same,GI50,U-251,1730 nM
same,GI50,SF-268,1890 nM
same,GI50,OVCAR-4,2070 nM
same,GI50,RXF 393,1390 nM
same,GI50,IGROV-1,1570 nM
same,GI50,SK-MEL-28,2070 nM
same,GI50,M14,1730 nM
same,GI50,SNB-19,1960 nM
same,GI50,CCRF-CEM,1410 nM
same,GI50,NCI-H322M,3460 nM
same,GI50,SK-MEL-2,2030 nM
same,GI50,786-0,1570 nM
same,GI50,OVCAR-3,1940 nM
same,GI50,[5],1100 nM
same,GI50,A549,2330 nM
same,GI50,HCT-116,1700 nM
same,GI50,MDA-MB-468,1340 nM
same,GI50,MDA-MB-231,1150 nM
same,GI50,SN12C,1580 nM
same,GI50,EKVX,3680 nM
same,GI50,UO-31,2090 nM
same,GI50,SW-620,1550 nM
same,GI50,DU-145,320 nM
same,GI50,BT-549,1230 nM
same,GI50,LOX IMVI,1470 nM
same,GI50,A498,1720 nM
same,GI50,OVCAR-8,2550 nM
same,GI50,NCI-H226,1670 nM
same,GI50,Malme-3M,2880 nM
same,GI50,ACHN,2410 nM
same,GI50,HCC 2998,1580 nM
same,GI50,HCT-15,2270 nM
same,GI50,OVCAR-5,3130 nM
same,GI50,UACC-62,1520 nM
same,GI50,HOP-62,1680 nM
same,GI50,SNB-75,1710 nM
same,GI50,COLO 205,1960 nM
same,GI50,TK-10,3510 nM
